Screening results deposited in PubChem by Broad Institute.
The list is not random: actives were taken first. Their share in the collection is about 3.8%.
DENV2 CPE rescue: DENV2-induced cell death inhibition; DENV2-infected cells, cytopathic effect rescue, plate reader; CPE inhibition, % at 9.99 µM; hit rate 1.7% among 350,000; AID 651640; in the data active means CPE inhibition above about 20%, passing the limit was not always enough; inconclusive means no clear call, values can overlap the other calls; tested in BHK-21 cells
ARNT-TACC3 inh: disruptors of human ARNT/TACC3 interaction | AID 623870 | AlphaScreen His-ARNT PAS-B/GST-TACC3 binding, luminescence; TACC3 fragment carries E629A point mutation | Q9Y6A5 | hit rate 0.66% among 390,000 | inhibition, % at 9.99 µM;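 active means mean inhibition of replicates at least 50% and at least half of replicates each reaching 50%; inconclusive means half or more replicates reach 50% but mean below 50%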
Xi reactivation: X-chromosome reactivation activator | XiGFP mouse fibroblasts, % GFP-positive cells imaging, 3 d; cells co-treated with 5-aza-dC sensitizer; scaled so ellipticine positive control = 100% | activation, % at 7.58 µM | hit rate 0.055% among 360,000 | AID 743238;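 active means mean normalized replicate activation at least 10% and every replicate at or above 10%; inconclusive means only one of the two criteria met; inactive means mean below 10% and not all replicates reach 10%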
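System: 68-5-11 XiGFP fibroblast line | Buffer or medium: DMEM containing 5-aza-dC | Compound: Single point | Times: Compounds 3 days, fix/stain 15 min at room temperature | Benchmarks: Positive control ellipticine, 6 µM final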
SIRT5 block: blocks human SIRT5 desuccinylation of peptide; inhibition, % at 15 µM; Purified SirT5, succinyl-peptide AMC, trypsin-coupled fluorescence; hit rate 1.1% among 330,000; in the data active means inhibition above about 15%; inconclusive means no clear call, values can overlap the other calls
Target sequence (Q9NXA8 whole entry, looked up): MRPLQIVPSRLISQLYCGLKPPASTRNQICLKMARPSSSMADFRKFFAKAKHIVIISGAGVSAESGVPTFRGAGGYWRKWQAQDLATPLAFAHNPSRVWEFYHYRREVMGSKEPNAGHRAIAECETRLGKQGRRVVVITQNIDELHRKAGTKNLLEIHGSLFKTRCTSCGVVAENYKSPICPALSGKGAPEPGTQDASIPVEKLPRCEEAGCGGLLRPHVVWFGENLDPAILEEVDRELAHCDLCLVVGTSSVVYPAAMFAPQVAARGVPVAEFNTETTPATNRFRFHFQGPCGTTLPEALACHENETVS
FGF22 binding: binders of recombinant human FGF22 by thermal shift; SYPRO orange fluorescence; percent of sucrose octasulfate shift, DMSO zero; activity (Tm shift, normalised), % at 9.99 µM; hit rate 1.5% among 340,000; AID 651658;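 active means mean Tm shift, scaled 0 neutral to 100 positive control, at about 1.3% or above, every replicate too, limit read from the data; inconclusive means no clear call, values can overlap the other calls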
Target sequence (Q9HCT0 whole entry, looked up): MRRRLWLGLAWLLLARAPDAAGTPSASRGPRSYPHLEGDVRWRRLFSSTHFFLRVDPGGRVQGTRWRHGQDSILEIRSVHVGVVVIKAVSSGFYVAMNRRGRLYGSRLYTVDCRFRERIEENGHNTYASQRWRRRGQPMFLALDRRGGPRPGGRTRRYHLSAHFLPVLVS
FN deposition inh: fibronectin deposition inhibition; hit rate 0.086% among 350,000; AH1F fibroblasts, Alexa488-fibronectin deposition fluorescence, overnight; inhibition, % at 12.6 µM;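 active means mean inhibition across replicates of 30% or more, regardless of how many single replicates reach that level; inconclusive means mean under 30% yet at least half of replicates reach 30%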
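Material: AH1F fibroblast monolayer depositing Alexa488-labelled fibronectin into matrix / Amount: 10000 AH1F cells per well / Signal: fluorescence 485/525 nm / Medium: DMEM, 2% serum / Compound: single dose, pinned / Incubation: 1 h cell adhesion before compound, then overnight fibronectin incubation / Reagent: Alexa488-FN, 24 nM final / Read-out: inhibition of fibronectin deposition signal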
Each line names hits and unclear results; the compound was inactive in the other large screens; ! = not active in a repeat.

O=C(c1ccccn1)N1CC[C@@H]2[C@@H](CO)Nc3ccc(Br)cc3[C@@H]21	none
COc1ccc2c3c([nH]c2c1)[C@@H](CO)N(C(=O)Nc1ccc(F)cc1)CC31CCN(C(=O)Nc2ccc3c(c2)OCO3)CC1	none (no result: ARNT-TACC3 inh)
CO[C@@H]1CN(C)C(=O)c2ccc(NC(=O)C3CCOCC3)cc2OC[C@@H](C)N(CC2CCCCC2)C[C@H]1C	DENV2 CPE rescue 53.7 (no result: SIRT5 block)
COc1ccc(C=NNC(=O)c2ccccc2NS(=O)(=O)c2cccs2)cc1O	DENV2 CPE rescue inconclusive
Cc1ccc([N+](=O)[O-])cc1S(=O)(=O)Nc1cccc(S(=O)(=O)NC2=NCCC2)c1	FGF22 binding 45 (no result: SIRT5 block)
O=C(Nc1ccccc1)N1CCCCN2[C@H](CO)[C@H](c3ccc(Br)cc3)[C@@H]2C1	DENV2 CPE rescue 28 (no result: FN deposition inh)
Cc1cc(N(C)C(=O)c2ccc3c(c2)S(=O)(=O)c2cc(Cl)ccc2C3=O)c(C(F)(F)F)o1	DENV2 CPE rescue 48.9 (no result: SIRT5 block)
C[C@@H]1CCCCO[C@H](CN(C)Cc2ccc(C(F)(F)F)cc2)[C@H](C)CN([C@H](C)CO)C(=O)c2cc(NC(=O)c3ccncc3)ccc2O1	DENV2 CPE rescue inconclusive, SIRT5 block 20
C[C@@H]1CN([C@@H](C)CO)C(=O)Cc2cc(NC(=O)Cn3cnnn3)ccc2O[C@@H]1CN(C)Cc1ccc(C(=O)O)cc1	none (no result: FN deposition inh)
O=C(CCN1CCCCC1)N[C@H]1CC[C@@H](CCNS(=O)(=O)c2ccc(Cl)cc2)O[C@H]1CO	none (no result: FN deposition inh)
CCCNC(=O)N1CC2(C1)CN(C(=O)Nc1ccc(F)cc1)[C@@H](CO)c1[nH]c3cc(OC)ccc3c12	none (no result: ARNT-TACC3 inh)
O=C(Nc1ccc2c(c1)[C@H]1C[C@H](CC(=O)N3CCc4ccccc4C3)O[C@H](CO)[C@H]1O2)c1ccc2c(c1)OCO2	none
CC(=O)c1sc(NC(=O)CCCOc2ccc(Cl)cc2)nc1C	FGF22 binding 43
O=C(CSc1ncccn1)N1CCc2ccccc2C1	none
CN(C)c1ccc2c(c1)[C@@H]1C[C@H](CC(=O)NCc3cccc(F)c3)O[C@@H](CO)[C@@H]1O2	none (no result: FN deposition inh)
CCOC(=O)C1(CC2CC2)CCN(C(=O)c2ocnc2C)CC1	none
C[C@H]1CCCCO[C@H](CN(C)C(=O)CCC(F)(F)F)[C@@H](C)CN([C@@H](C)CO)C(=O)c2cc(NS(=O)(=O)c3ccc(Cl)cc3)ccc2O1	SIRT5 block 15
CN(C)c1ccc2c(c1)[C@@H]1C[C@@H](CC(=O)NCc3cc(F)ccc3F)O[C@@H](CO)[C@@H]1O2	none
C[C@H](CO)N1C[C@H](C)[C@@H](CN(C)C(=O)Nc2ccc(C(F)(F)F)cc2)OCCCC[C@H](C)Oc2ccc(NC(=O)CCC(F)(F)F)cc2C1=O	none (no result: FN deposition inh)
COc1ccccc1C1CC(=O)Oc2cc(C)c(Br)c(C)c21 (centres undefined)	SIRT5 block 35
CO[C@@H]1CN(C)C(=O)c2ccc(NC(=O)NC(C)C)cc2OC[C@H](C)N(C(=O)NC(C)C)C[C@H]1C	none
Cc1noc(C)c1NC(=O)N(C)C[C@@H]1Oc2ccc(NC(=O)Nc3ccc(C(F)(F)F)cc3)cc2CC(=O)N([C@@H](C)CO)C[C@H]1C	none (no result: FN deposition inh)
CC(=O)c1ccc(OCCCC(=O)Nc2cc(Cl)ccc2-n2cncn2)cc1	DENV2 CPE rescue 56
CC(=O)Nc1ccc(S(=O)(=O)N2CCCC2C(=O)Nc2ccc3c(c2)OCCO3)cc1 (centres undefined)	FGF22 binding 44
O=C(NCCOc1nc(N2CCCCC2)nc(N2CCCCC2)n1)Nc1ccccc1	FGF22 binding 44 (no result: ARNT-TACC3 inh)
COC(=O)c1cccc(Cn2nc(C)c([N+](=O)[O-])c2C)c1	SIRT5 block 15
CC(=NNC(=S)N1CCN(c2ccccn2)CC1)c1ccccn1	none
CCOC(=O)C1C(c2cccc([N+](=O)[O-])c2)C2C(=O)NN=C2CC1(C)O (centres undefined)	FGF22 binding 43.0
O=C(C[C@H]1C=C[C@@H](NS(=O)(=O)c2ccc(F)cc2)[C@H](CO)O1)NCCc1ccncc1	none (no result: FN deposition inh)
COc1ccccc1N(CC(=O)N1CCCCCC1)S(=O)(=O)c1ccc(C)cc1	none
CO[C@@H]1CN(C)C(=O)c2ccc(NC(=O)c3cc(C)on3)cc2OC[C@H](C)N(C(=O)C2CC2)C[C@@H]1C	none
CCCN(C)C[C@@H]1Oc2cc(C3=CCCC3)ccc2S(=O)(=O)N([C@@H](C)CO)C[C@H]1C	none (no result: DENV2 CPE rescue, ARNT-TACC3 inh, SIRT5 block, FGF22 binding, FN deposition inh)
O=C(CN1CCCC1)OCCCc1ccccc1	FGF22 binding 43.9
O=[N+]([O-])c1ccccc1OCc1nc(-c2cccs2)no1	DENV2 CPE rescue 23
Cc1ccc(C2=NCCn3c2c2ccc(C(F)(F)F)cc2[n+]3[O-])cc1	FGF22 binding 43 (no result: DENV2 CPE rescue)
C[C@H]1CN([C@@H](C)CO)C(=O)c2cccc(NC(=O)c3nc4ccccc4s3)c2O[C@H]1CN(C)Cc1ccc(C(F)(F)F)cc1	DENV2 CPE rescue inconclusive, SIRT5 block 27
CCCN1CCC(=O)N([C@H](CSc2ccccc2)Cc2ccccc2)CC1	DENV2 CPE rescue 49 (no result: SIRT5 block)
COc1ccc(-n2nc([N+](=O)[O-])c(=NCc3ccc4c(c3)OCO4)n2O)cc1	DENV2 CPE rescue 32 (no result: SIRT5 block)
CCOC(=O)c1ccc(S(=O)(=O)NC2CCC(C)CC2)cc1 (centres undefined)	SIRT5 block 21.1
C[C@H](CO)N1C[C@H](C)[C@H](CN(C)Cc2cccc(O)c2)OCc2cnnn2CCCC1=O	none
CCOc1ccc(C(C(=O)NCC2CCCO2)N(Cc2cccs2)C(=O)c2snc(C(N)=O)c2N)cc1 (centres undefined)	DENV2 CPE rescue inconclusive, SIRT5 block 25.2
CO[C@@H]1CC[C@@H]2CCN(C)C(=O)CCCN(C)C(=O)c3cccc(C#N)c3OC[C@@H]1O2	none
O=C(C[C@H]1C[C@@H]2c3cc(NC(=O)C4CCC4)ccc3O[C@@H]2[C@@H](CO)O1)NCc1ccc(-c2ccccc2)cc1	SIRT5 block 23
CNCCOc1nc(N2CCOCC2)nc(C)c1[N+](=O)[O-]	none (no result: ARNT-TACC3 inh)
CC(C)NC(=O)N1C[C@H]2[C@@H](c3ccccc31)[C@@H](CO)N2C(=O)c1ccc(F)cc1	none (no result: FN deposition inh)
COC(=O)[C@@H]1C[C@H]2CC[C@H](O)C[C@H]2N1Cc1ccc(C(F)(F)F)cc1	DENV2 CPE rescue 61 (no result: SIRT5 block)
